Only some compounds are listed: those with a hit (about 1.3% of all), similar ones and a draw of the others.
PAX8 reporter = inhibitors of PAX8-driven TPO luciferase reporter, primary screen, RMG-I cells, single concentration; SteadyGlo, 24 h; inhibition, % at 12.6 µM; 360,000 tested, 1.2% active; AID 652154, 2013;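 active = mean replicate inhibition at least 60% with every replicate also reaching 60%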;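 also: luciferase light reporting Pax8 driven TPO promoter activity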
RAD54 branch = inhibitors of human RAD54 branch migration, primary screen, biochemical, fluorescence, single point | inhibition, % at 10.4 µM | RAD54 Holliday junction branch migration, FAM/BHQ fluorescence | DNA repair and recombination protein RAD54-like (Homo sapiens), Q92698 | AID 602329, 2012 | 360,000 tested, 0.14% active;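 active = mean normalized replicate activity at least 40 and at least half of replicates scoring 40 or more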;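 also: inhibitors cause a drop in the FAM fluorescence signal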
RAD52 inh = RAD52 DNA annealing inhibitors, primary screen, biochemical, FRET, single point, set 2; DNA repair protein RAD52 homolog (Homo sapiens), P43351; recombinant RAD52 DNA annealing, FRET fluorescence; inhibition, % at 18.7 µM; 360,000 tested, 0.46% active;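 active = every replicate showing at least 50% inhibition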
Target sequence (P43351 whole entry, looked up): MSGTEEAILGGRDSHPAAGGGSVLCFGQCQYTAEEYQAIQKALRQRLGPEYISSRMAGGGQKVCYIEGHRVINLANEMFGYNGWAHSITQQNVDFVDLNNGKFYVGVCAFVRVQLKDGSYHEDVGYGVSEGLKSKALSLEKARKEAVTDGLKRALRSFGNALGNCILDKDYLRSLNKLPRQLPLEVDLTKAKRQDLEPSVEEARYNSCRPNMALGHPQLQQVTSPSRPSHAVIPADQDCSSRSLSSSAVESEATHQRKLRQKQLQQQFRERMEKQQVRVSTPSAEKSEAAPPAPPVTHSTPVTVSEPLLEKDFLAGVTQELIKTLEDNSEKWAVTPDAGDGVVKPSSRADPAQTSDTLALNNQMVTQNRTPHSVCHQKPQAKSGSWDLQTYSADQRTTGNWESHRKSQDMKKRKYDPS
FN deposition inh = inhibitors of fibronectin matrix deposition, primary screen, AH1F cells, Alexa488-fibronectin fluorescence, plate reader | AH1F fibroblasts, overnight | inhibition, % at 12.6 µM | 350,000 tested, 0.086% active;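 active = mean inhibition across replicates of 30% or more, regardless of how many single replicates reach that level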
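Assay system: AH1F fibroblasts / Quantity: 10000 cells per well / Medium: DMEM plus 2% serum, read in PBS / Reagent: labelled fibronectin 24 nM / Dosing: single dose, pinned / Times: 1 h cell attachment, overnight exposure to compound and label / Signal: fluorescence, ex 485 nm, em 525 nm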
Each line names hits and unclear results; the compound was inactive in the other large screens; ! = not active in a repeat.

Cc1noc(C)c1S(=O)(=O)Nc1ccc2c(c1)C(=O)N([C@@H](C)CO)C[C@H](C)[C@@H](CN(C)C(=O)Nc1ccc(C(F)(F)F)cc1)OCCCC[C@H](C)O2	PAX8 reporter 107 (no result: FN deposition inh)
COc1ccc(C(=O)NCC(=O)OCC(=O)NCc2ccco2)cc1	none
Cc1ccc(C)c(NC(=O)Cn2nnc(C(=O)NCc3ccco3)c2N)c1	none
CCCNC(=O)Nc1ccc2c(c1)OC[C@H](C)N(C(=O)C1CCOCC1)C[C@@H](C)[C@H](OC)CN(C)C2=O	none
C[C@@H]1CN([C@@H](C)CO)C(=O)c2cc(NS(=O)(=O)c3cn(C)cn3)ccc2O[C@@H](C)CCCCO[C@H]1CN(C)C(=O)Nc1ccc2c(c1)OCO2	none (no result: PAX8 reporter, FN deposition inh)
C=C1CC(Cn2cc(Br)c(=O)[nH]c2=O)(c2ccc(-c3ccccc3)cc2)OC1=O (centres undefined)	PAX8 reporter 99.0 (no result: RAD54 branch)
CCCN(C)C[C@H]1OCCCC[C@@H](C)Oc2ccc(NC(=O)c3ccccc3)cc2C(=O)N([C@H](C)CO)C[C@H]1C	PAX8 reporter 83.3 (no result: FN deposition inh)
N/C(=N\OC(=O)c1ccc2ccccc2c1)c1ccccn1	PAX8 reporter 75.3
O=[N+]([O-])c1ccc(N2CCN(c3ccccc3F)CC2)nc1	none
Clc1cc(Cl)cc(CSc2nnc(-c3sccc3-n3cccc3)o2)c1	none (no result: PAX8 reporter, RAD52 inh, FN deposition inh)
C[C@H](O)C#Cc1cnc2c(c1)C(=O)N([C@H](C)CO)C[C@@H](C)[C@H](CN(C)Cc1ccc(-c3ccccc3)cc1)O2	none (no result: RAD54 branch, RAD52 inh)
Cc1noc(C)c1S(=O)(=O)Nc1ccc2c(c1)C(=O)N([C@H](C)CO)C[C@H](C)[C@@H](CN(C)C(=O)Nc1ccc(F)cc1)OCCCC[C@H](C)O2	none
CCCCn1c(N)c(N(CC(C)C)C(=O)CN2C(=O)NC3(CC(C)CC(C)(C)C3)C2=O)c(=O)[nH]c1=O (centres undefined)	none (no result: RAD54 branch)
CC(C)N1CCc2c(sc(NC(=O)c3ccc([N+](=O)[O-])o3)c2C(N)=O)C1	PAX8 reporter 95.6
CCCCC(=O)NC(c1ccc(C(C)C)cc1)c1ccc2cccnc2c1O (centres undefined)	PAX8 reporter 84.8
CN(C)CC(=O)N[C@H]1C[C@@H]2O[C@H](CO)CC[C@@H]2O[C@@H]1CCc1ccc(C#Cc2ccccc2)cc1	RAD52 inh 60 (no result: RAD54 branch, FN deposition inh)
CCC[C@@H](CN[C@@H](CNC)[C@H](C)CC)NCC1CCC(C(C)(C)C)CC1 (some centres undefined)	PAX8 reporter 92.9
O=C(C[C@H]1C=C[C@@H](NS(=O)(=O)c2ccccc2)[C@H](CO)O1)NCCN1CCCCC1	none
C[C@@H](NC(=O)c1nc[nH]c1C(=O)N[C@@H](Cc1ccccc1)C(=O)OC(C)(C)C)c1ccccc1	PAX8 reporter 95
CC(C)(C)c1nnc(NC(=O)CCS(=O)(=O)Cc2ccccc2)s1	PAX8 reporter 84
Cc1ccc(S(=O)(=O)Nc2ccc3c(c2)C(=O)N([C@@H](C)CO)C[C@H](C)[C@@H](CN(C)Cc2ccc(C(F)(F)F)cc2)OCCCC[C@@H](C)O3)cc1	PAX8 reporter 97
COc1cc(C2C3=C(COC3=O)Oc3cc4c(cc32)OCO4)cc(OC)c1OC (centres undefined)	PAX8 reporter 69 (no result: RAD54 branch)
C[C@@H]1CN([C@@H](C)CO)C(=O)Cc2cc(NC(=O)CCCN(C)C)ccc2O[C@H]1CN(C)Cc1ccc(-c2ccccc2)cc1	RAD52 inh 77! (no result: RAD54 branch)
C[C@H](CO)N1C[C@H](C)[C@H](CN(C)Cc2ccc(C(F)(F)F)cc2)OCCCC[C@H](C)Oc2ccc(NC(=O)NC3CCCCC3)cc2C1=O	PAX8 reporter 91.4 (no result: FN deposition inh)
Cc1ccccc1S(=O)(=O)NCC[C@H]1CC[C@H](NC(=O)Nc2cccc(F)c2)[C@H](CO)O1	none
CC1=CC(=O)c2ccccc2C1=O	none
COC(=O)c1sc2nc(C)cc(C)c2c1N	none
C[C@@H]1CN([C@@H](C)CO)C(=O)c2cc(NC(=O)Nc3ccccc3)ccc2O[C@@H](C)CCCCO[C@H]1CN(C)Cc1ccc(Cl)c(Cl)c1	PAX8 reporter 81 (no result: RAD54 branch, RAD52 inh)
C=CC#CC[N+]1(CC#Cc2ccccc2)CCOCC1	RAD52 inh 74 (no result: RAD54 branch)
COc1cc(C2CC(=O)Oc3cc4c(cc32)OCO4)cc(OC)c1OC (centres undefined)	none
Cc1ccc(NC(=O)Cn2c(=O)cnc3ccccc32)cc1S(=O)(=O)N(C)C	none (no result: RAD54 branch, RAD52 inh)
CCCCCCNC(=O)O[C@H]1Cn2c(=O)ccc(=O)n2[C@@H]2CN(S(=O)(=O)c3ccc(C)cc3)C[C@]12O	PAX8 reporter 77
CN(C)CCn1c(=O)n(Cc2ccccc2)c(=O)c2c3c(sc21)CCCCC3	none
